HSP90 inh: inhibitors of HSP90 luciferase refolding in rabbit reticulocyte lysate; inhibition, % at 5.6 µM; luciferase refolding luminescence, 3 h; hit rate 0.91% among 290,000; AID 1789;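 active means inhibition above the screen-wide mean plus 3 SD, computed separately per campaign, cut at about 16% in these data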;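 further: inhibitors lower the luminescence because luciferase stays unfolded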
C8 TRAIL sens: caspase-8 TRAIL sensitization | NB7+C8 cells + TRAIL, ATPlite viability luminescence | inhibition (viability loss, TRAIL sensitization), % at 10 µM | hit rate 1% among 360,000 | AID 624354;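 active means compounds causing at least 50% loss of cell viability in the single-dose screen, relative to plate controls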
FLuc inh counter: inhibits firefly luciferase, flagging false hits in luciferase inhibition screens | P08659 | ATPLite firefly luciferase biochemical luminescence, 10 min | inhibition, % at 10 µM | hit rate 1.5% among 200,000 | AID 1006;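 active means inhibition above about 50% when tested at 10 µM, limit read from the data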
Target sequence (P08659 whole entry, looked up): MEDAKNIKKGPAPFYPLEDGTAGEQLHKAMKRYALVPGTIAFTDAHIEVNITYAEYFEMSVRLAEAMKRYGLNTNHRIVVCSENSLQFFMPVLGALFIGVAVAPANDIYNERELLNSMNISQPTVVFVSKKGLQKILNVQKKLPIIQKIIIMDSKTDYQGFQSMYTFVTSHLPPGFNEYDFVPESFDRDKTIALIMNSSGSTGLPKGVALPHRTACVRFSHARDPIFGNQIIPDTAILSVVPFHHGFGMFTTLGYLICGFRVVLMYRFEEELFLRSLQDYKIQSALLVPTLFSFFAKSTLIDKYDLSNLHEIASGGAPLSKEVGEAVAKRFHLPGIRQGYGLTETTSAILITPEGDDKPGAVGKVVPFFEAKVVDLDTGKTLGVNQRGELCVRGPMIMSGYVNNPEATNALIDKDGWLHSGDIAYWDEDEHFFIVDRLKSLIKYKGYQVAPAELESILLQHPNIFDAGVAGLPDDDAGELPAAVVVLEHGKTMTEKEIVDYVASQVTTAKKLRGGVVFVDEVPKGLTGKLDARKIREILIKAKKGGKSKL
PPC-1+TRAIL kill: PPC-1 cancer cell killing with TRAIL present; cell killing (% activity), % at 4 µM or 5 µM; hit rate 0.41% among 220,000; PPC-1 cells + TRAIL, ATPLite viability luminescence;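 active means cell killing above 50% in the first pass at 4 µM, then a duplicate retest at 5 µM averaging 50% or more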
FLuc stim CS: affects firefly luciferase, flagging false hits in luciferase stimulation screens | AID 1027 | ATPlite luciferase biochemical, luminescence, 10 min; 0 = ATP-free wells, 1 = DMSO control | P08659 | activation factor at 10 µM | 200,000 tested, under 10 active;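 active means luciferase activation factor, scaled between plate controls, of at least 2 with compound at 10 µM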
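Material: Luciferase/luciferin reagent mix | Doses: Test compounds dosed from 2 mM stocks in 100% DMSO | Timing: 10 min incubation after luciferase reagent addition, room temperature | Measured by: Luminescence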
PPC1 cytotox: PPC-1 cell cytotoxicity; shares compounds with PPC-1+TRAIL kill; PPC-1 viability, ATPlite luminescence, overnight; cytotoxicity, % at 5 µM; hit rate 50% among 1,200; AID 1447;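 active means reconfirmed compounds whose average cytotoxicity reaches 50% or more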
A number is an active result; i = inactive; nt = no result shown. In the library only some 2% were active in any assay of this set; here they are far more common.

SMILES	HSP90 inh	C8 TRAIL sens	FLuc inh counter	PPC-1+TRAIL kill	FLuc stim CS	others
O=C(Nc1ccc(-c2cn3ccsc3n2)cc1)C1CCCC1	i	78.9	88.0	72.6	i	PPC1 cytotox=73.3
COc1ccc(C=C2C(=O)c3ccccc3C2=O)cc1O	i	i	61.7	i	i
CN(c1cccc(NC(=O)c2ccc(N(C)S(=O)(=O)c3ccccc3)cc2)c1)S(C)(=O)=O	i	i	i	i	i
Cc1nnc(NC(=O)c2ccc(N3CCCC3=O)cc2)s1	nt	i	nt	nt	nt
O=C(NCC1CC1)c1ccc2c3n(nc2c1)-c1ccccc1CO3	nt	82.7	nt	79.7	nt	PPC1 cytotox=75.7
COC(=O)C1(Cc2ccc3c(c2)CCC3)Cc2ccc3c(c2C1=O)CCC3 (centres undefined)	nt	i	nt	nt	nt
CCS(=O)(=O)N1Cc2ccccc2CC1C(=O)Nc1nc2ccccc2s1 (centres undefined)	26	i	i	i	i
CCN1/C(=C/c2ccc3cc(C)cc(C)c3[n+]2CC)Sc2cc(C)ccc21	i	i	i	i	i	PPC1 cytotox=i
CN(c1cccc(NC(=O)c2ccc(C(C)(C)C)cc2)c1)S(C)(=O)=O	i	73.4	79.9	i	i	PPC1 cytotox=53.2
C=C[C@]1(C)C=C2C(=O)C[C@H]3C(C)(C)CCC[C@]3(C(=O)O)[C@@]2(O)CC1	nt	i	nt	nt	nt
COC(=O)c1ccc(CCc2cc(O)c(Br)cc2O)cc1	nt	48.9	nt	nt	nt
COc1nc(OC)nc(N2CCC(C(=O)NCc3cccs3)CC2)n1	i	i	i	i	i	PPC1 cytotox=i
Cc1ccn2cc(-c3ccc4c(c3)NC(=O)CO4)nc2c1	i	i	82.7	i	i	PPC1 cytotox=i
CN(C(=O)COC(=O)c1cc([N+](=O)[O-])ccc1Cl)c1ccccc1	i	i	nt	nt	nt
O=C(/C=C/c1ccco1)Nc1ccc2c(c1)OCCO2	i	64.5	88.7	64.2	i	PPC1 cytotox=63.1
CCN(C(=O)c1ccco1)c1nnc(-c2ccc(OC)cc2)s1	i	69	85	68	i	PPC1 cytotox=70
CN(C)S(=O)(=O)c1ccc(C(=O)Nc2nnc(SCC(=O)N3CCOCC3)s2)cc1	nt	60	nt	nt	nt
COc1cccc2c1OCC(C(=O)O)C2 (centres undefined)	i	i	i	i	i
CCOC(=O)c1cnc2c(N=Nc3ccccc3)c(N)nn2c1N	i	68.6	69.9	58.2	i	PPC1 cytotox=59.0
COc1ccc(CC2C(=O)NC(C)C(=O)N(C)C3Cc4ccc(cc4)Oc4cc(ccc4O)CC(C(=O)NC(C)C(=O)NC(C)C(=O)N2C)N(C)C3=O)cc1 (centres undefined)	nt	66.4	nt	nt	nt
Cc1[nH]n(-c2ccccc2)c(=O)c1C=NCc1ccco1	i	nt	i	i	i
O=C(Nc1ccc2c(c1)OCCO2)C(CCc1ccccc1)N1CCC(Cc2ccccc2)CC1 (centres undefined)	nt	i	nt	nt	nt
Cc1ccccc1-c1cnc(C(O)c2c(C)cccc2C)[nH]1 (centres undefined)	nt	i	nt	nt	nt
CC1CCC2(CC1)NC(=O)N(CC(=O)Nc1ccc3c(c1)OCCO3)C2=O (centres undefined)	i	i	i	i	i
CC1CCCN(c2ncnc3c2cnn3-c2ccccc2)C1 (centres undefined)	nt	86.0	nt	77.5	nt	PPC1 cytotox=78.4
SMILES	HSP90 inh	C8 TRAIL sens	FLuc inh counter	PPC-1+TRAIL kill	FLuc stim CS	others
CNS(=O)(=O)c1cccc(C(=O)OCC(=O)Nc2ccc(-c3nc4ccc(C)cc4s3)cc2)c1	i	75.4	i	i	i	PPC1 cytotox=i
O=C1C(=O)C(Cl)=C(Cl)C(Cl)=C1Cl	nt	i	nt	nt	nt
O=C(CSc1nnc(NC(=O)c2ccc3c(c2)OCO3)s1)NCc1ccco1	i	81.7	91.0	80.2	i	PPC1 cytotox=79.5
Cc1[nH]n(-c2ccccc2)c(=O)c1N=Nc1ccccc1	i	i	i	i	i
O=S1(=O)C[C@H](N2CC[C@@H](O)C2)[C@@H](COCc2ccccc2)N1	nt	i	nt	nt	nt
O=C(CSc1nnc(-c2csc3c2CCCC3)o1)Nc1ccccc1	i	77.5	i	58.4	i	PPC1 cytotox=56.5
O=C(N/N=C/c1cccc([N+](=O)[O-])c1)c1ccc2c(c1)OCCO2	i	68	84	68	i	PPC1 cytotox=68
C=CC[C@H](CC(=O)NCCO)C(=O)N[C@@H](COC(=O)[C@H](CC=C)CC(=O)OC(C)(C)C)Cc1c[nH]c2ccccc12	nt	i	nt	nt	nt
NC(Cc1ccc(C(F)(F)F)cc1)c1csc(Nc2ccc(C(=O)NCc3ccco3)cn2)n1 (centres undefined)	nt	i	nt	nt	nt
COc1ccc2nc3cc(Cl)ccc3c(C#N)c2c1	i	i	nt	i	nt
O=c1[nH]cnc2scc(-c3ccc(-c4ccccc4)cc3)c12	i	i	60.2	58.1	i	PPC1 cytotox=60.3
O=C(c1ccc(F)cc1)c1cnc(Nc2ccccc2)s1	i	61	62	i	i
O=C1C(c2cc(=O)c3ccccc3[nH]2)=C(O)c2ccccc21	i	69.9	89.1	55.6	i	PPC1 cytotox=52.9
N#Cc1cc2c(nc1SCc1nc3ccccc3[nH]1)CCC2	i	nt	78	i	i	PPC1 cytotox=i
O=C(c1ccoc1)N1CCN(c2cc(-c3ccccc3)nc3cc(-c4ccccc4)nn23)CC1	nt	i	nt	nt	nt
Cc1ccc(S(=O)(=O)N(C)C)cc1NC(=O)CN1C(=O)NC(Cc2ccccc2)C1=O (centres undefined)	nt	i	nt	nt	nt
O=C(Nc1ccc2c(c1)OCCO2)c1ccc2ccccc2n1	i	i	61.7	i	i	PPC1 cytotox=i
CN(C)c1cccc(C(=O)Nc2cccc(F)c2)c1	i	i	i	i	i
CN(c1ccc(F)cc1)S(=O)(=O)c1ccc2[nH]cc(C(=O)O)c(=O)c2c1	i	i	i	62	i
Cc1ncc(COCc2ccccc2)c(CO)c1OCc1ccccc1	nt	i	nt	nt	nt
O=C(Nc1ccc2c(c1)OCCO2)c1ccccc1F	i	i	75.6	i	i	PPC1 cytotox=i
CS/C(Nc1cc(Cl)ccc1Cl)=C(/C#N)C(=O)c1ccco1	i	76.3	nt	i	nt	PPC1 cytotox=i
CCc1c(C)c(C#N)c2nc3ccccc3n2c1-n1nc(C)cc1C	i	i	i	i	i
COc1ccc2c(=O)c(-c3nc(C)cs3)coc2c1	i	66	78	i	i	PPC1 cytotox=57
Cn1c(=NC(=O)c2ccco2)sc2ccccc21	i	58.8	86.0	50.4	i	PPC1 cytotox=53.3
SMILES	HSP90 inh	C8 TRAIL sens	FLuc inh counter	PPC-1+TRAIL kill	FLuc stim CS	others
OCC1OC(n2cnc3c(NCCc4ccccc4)ncnc32)C(O)C1O (centres undefined)	nt	i	nt	nt	nt
CC(=O)Nc1cccc(-c2nc3ccc(NC(C)=O)cc3s2)c1	i	i	66.0	i	i	PPC1 cytotox=i
COC(=O)C1=C(O)/C(=C\c2cc(C)n(-c3ccccc3C)c2C)N=C1C	i	i	i	i	i
COC(=O)[C@H](CCSC)NC(=O)N1CCC(C)CC1	i	i	i	i	i	PPC1 cytotox=i
COc1cc(C=NOC(=O)Nc2ccccc2)cc(OC)c1OC	nt	i	nt	nt	nt
CC1=C(C(=O)N(C)C)C(c2ccc(C)s2)NC(=S)N1 (centres undefined)	i	i	i	i	i
O=C(Nc1ccc2c(c1)CCC2)c1ccccc1F	i	57	62	i	i
Cc1ccc2sc(-c3ccc(NC(=O)/C=C\C(=O)O)cc3)nc2c1	i	i	84.0	i	i	PPC1 cytotox=i
CNS(=O)(=O)c1cccc(C(=O)OCC(=O)Nc2ccc(N3CCCCC3)cc2)c1	i	i	i	i	i
CCCn1c(N)c(C(=O)CN2CCN(S(=O)(=O)c3cccc(Cl)c3)CC2)c(=O)[nH]c1=O	nt	i	nt	nt	nt
Cc1c(P(=S)(c2ccccc2)c2ccccc2)[n+]2ccccc2n1CCc1ccccc1	nt	53	nt	nt	nt
O=C(/C=C/Nc1cccc(O)c1)c1ccccc1	i	66.9	94.7	73.6	i	PPC1 cytotox=71.6
Cc1cc(NC(=O)c2cc(-c3ccc(C)c(C)c3)nc3ccccc23)no1	i	i	i	i	i
